Reference: PubChem BioAssay
Active and inactive are the calls of the source.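 Rule for the calls, unless noted: active = a full or partial loss of lipid-probe fluorescence in the fish gall bladder, intestine or both, judged by eye; inactive = no fluorescence loss, or compound toxic to the fish.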

Assays:
[1] = inhibitors of TNFa-induced NFkB p65 translocation, primary screen, imaging, HUVEC, MLSMR starter and 10KST1 sets (AID 438;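 active = inhibition above 20% together with a positive visual image hit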;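 note: compound added about 3h40 before a 20 min TNFalpha stimulation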;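 for inhibition: signal is the nuclear over cytoplasmic p65 intensity ratio per well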); settings: HUVEC TNFa-induced p65 nuclear translocation; cell count: measured here: nuclei count (cytotoxicity indicator), at 2.08 µM; inhibition: at 2 µM, stronger effect = higher value, 0% TNFa-plus-vehicle, 100% no-TNFa wells
[2] = inhibitors of E-selectin induction by TNFa, primary screen, imaging, HUVEC, immunofluorescence, MLSMR starter and 10KST1 sets (AID 487;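 active = visually confirmed hit in the image check and inhibition above 20%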;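 for inhibition: signal is fraction of cell area covered by stained E-selectin grains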;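 for nuclei count: 100% = median nuclei count of all wells on the same plate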); settings: HUVEC TNFalpha-induced E-selectin immunofluorescence imaging, at 2 µM; inhibition: stronger effect = higher value; nuclei count: measured here: cell number, toxicity
[3] = DUSP6 inhibitors restoring Erk phosphorylation by chemical complementation, primary imaging in DUSP6-transfected HeLa (AID 609;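 active = compounds giving at least 50% inhibition in the cell-based MKP-3 phosphatase rescue imaging test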;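 for inhibition: phospho-Erk level distribution per well compared with pooled transfected vehicle control wells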); settings: HeLa MKP-3 transfected, phospho-Erk imaging KS statistic, at 10 µM, cells stimulated with TPA for 15 min
[4] = target: Dual specificity protein phosphatase 6 (Homo sapiens) (UniProt Q16828); experiment: as above; settings: HeLa MKP-3 transfected, phospho-Erk imaging KS statistic; at 10 µM; stronger effect = higher value; cells stimulated with TPA for 15 min
Chain of Dual specificity protein phosphatase 6 (Homo sapiens) (Q16828 whole entry, looked up): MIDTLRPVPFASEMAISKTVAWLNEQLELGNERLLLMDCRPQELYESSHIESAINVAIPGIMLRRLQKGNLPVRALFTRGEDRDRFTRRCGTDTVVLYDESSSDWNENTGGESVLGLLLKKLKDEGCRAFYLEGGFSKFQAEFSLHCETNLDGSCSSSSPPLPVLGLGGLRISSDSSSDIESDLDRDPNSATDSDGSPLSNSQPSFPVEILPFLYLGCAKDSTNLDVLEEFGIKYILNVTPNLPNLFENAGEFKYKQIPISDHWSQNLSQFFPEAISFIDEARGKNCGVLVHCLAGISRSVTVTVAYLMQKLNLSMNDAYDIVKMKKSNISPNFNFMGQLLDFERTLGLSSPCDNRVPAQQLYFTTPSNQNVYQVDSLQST

[5] = target: Voltage-gated potassium channel subunit beta-2 (Rattus norvegicus) (UniProt P62483); experiment: KvBeta enzyme negative modulators, primary screen, biochemical, NADPH fluorescence (AID 622;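 active = fluorescence slope higher than the sample average by over 3 SD, cut at about -0.22 in these data, passing the limit was not always enough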;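 note: slope of raw intensity against log time taken from 70 to 1610 s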); settings: recombinant KvBeta, 4-cyanobenzaldehyde reduction, at 10 µM, stronger effect = higher value
Chain of Voltage-gated potassium channel subunit beta-2 (Rattus norvegicus) (P62483 whole entry, looked up): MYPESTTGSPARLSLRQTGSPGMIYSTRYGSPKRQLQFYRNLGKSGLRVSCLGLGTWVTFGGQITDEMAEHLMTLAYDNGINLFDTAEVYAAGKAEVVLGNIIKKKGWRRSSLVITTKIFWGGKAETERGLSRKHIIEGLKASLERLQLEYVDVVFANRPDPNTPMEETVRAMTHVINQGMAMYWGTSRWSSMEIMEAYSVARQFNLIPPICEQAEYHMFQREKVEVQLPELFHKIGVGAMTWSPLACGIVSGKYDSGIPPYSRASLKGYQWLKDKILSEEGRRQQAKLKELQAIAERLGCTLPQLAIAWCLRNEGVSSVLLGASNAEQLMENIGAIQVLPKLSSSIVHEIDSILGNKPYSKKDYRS

[6] = target: Voltage-gated potassium channel subunit beta-2 (Rattus norvegicus) (UniProt P62483); experiment: KvBeta positive modulators, primary screen, biochemical, NADPH fluorescence (AID 623;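 active = NADPH fluorescence slope more negative than the mean of all samples by about 3 SD, 99.7% confidence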;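 note: fluorescence intensity change per second fitted from 20 to 320 s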); settings: Recombinant KvBeta, NADPH fluorescence decrease slope, 10 min; at 10 µM; stronger effect = lower value
[7] = target: Alpha-2C adrenergic receptor (Homo sapiens) (UniProt P18825); experiment: modulators of alpha2C/GIRK thallium flux, primary screen, cell-based, HEK293 alpha2C/GIRK1/2 (AID 624;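 active = fluorescence slope after compound addition differing from the mean of all screened samples at 99.7% confidence, in either direction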;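 note: slope of fluorescence ratio to pre-addition baseline per second over 15 to 24 s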); settings: thallium flux BTC fluorescence, at 10 µM, actives lie on both sides
Chain of Alpha-2C adrenergic receptor (Homo sapiens) (P18825 whole entry, looked up): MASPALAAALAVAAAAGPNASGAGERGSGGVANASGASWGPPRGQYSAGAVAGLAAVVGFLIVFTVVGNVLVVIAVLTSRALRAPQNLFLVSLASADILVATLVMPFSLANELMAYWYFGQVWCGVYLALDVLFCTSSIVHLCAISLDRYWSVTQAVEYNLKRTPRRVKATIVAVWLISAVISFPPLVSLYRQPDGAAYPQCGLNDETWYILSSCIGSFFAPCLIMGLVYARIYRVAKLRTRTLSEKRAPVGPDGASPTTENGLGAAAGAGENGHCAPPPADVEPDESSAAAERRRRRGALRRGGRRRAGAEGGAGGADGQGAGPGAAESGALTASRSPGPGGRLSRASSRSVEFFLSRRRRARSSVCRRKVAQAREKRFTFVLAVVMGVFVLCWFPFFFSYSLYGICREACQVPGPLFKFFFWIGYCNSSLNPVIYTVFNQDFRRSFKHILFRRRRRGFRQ

[8] = inhibitors of larval lipid processing in zebrafish, primary screen, whole organism, PED6 fluorescence, gall bladder and intestine (AID 686); settings: Zebrafish larvae PED6 lipid processing, fluorescence scoring; screened at 20 µM (by protocol);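 note: larvae 5 to 7 days old with five fish per well; signal comes from phospholipase A2 cleavage of quenched PED6 carried via bile; overnight exposure to compound and PED6 before scoring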
How it was run: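 Doses: 20 µM single dose. Test system: live zebrafish larvae aged 5-7 days, whole organism. Quantity: five larvae per well. Measured by: By-eye fluorescence microscopy. Reagent: ingested quenched lipid PED6 at 100 nM. Read-out: visual per-well fluorescence inhibition score. Times: overnight exposure of larvae to compound plus PED6.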

[9] = inhibitors of Chlamydomonas gravitaxis, primary screen, whole organism, Chlamydomonas reinhardtii, WT vs cilia-less mutant, absorbance, 96-well (AID 463189;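 active = inhibition at or above 50% relative to wild type and mutant plate controls; inactive = inhibition below 50%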;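 note: 0% = wild type cc124 cells in DMSO and 100% = ciliumless bld1 mutant cells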); settings: OD600 absorbance, 2 days, at 10 µM, stronger effect = higher value
[10] = measured here: cell density z-score
[11] = measured here: nuclear c-Myc green intensity z-score
[12] = measured here: nuclear pErk red intensity z-score, stronger effect = higher value

Row | Compound | cell count [1] | inhibition [1] | inhibition [2] | nuclei count [2] | z-score [3, 10] | z-score [3, 11] | z-score [3, 12] | inhibition [4] | fluorescence slope [5] | NADPH fluorescence slope [6] | slope [7] | outcome [8] | inhibition [9]
1 | Cc1occc(=O)c1OC(=O)Nc1ccccc1 | 477 | -8.6% (inactive) | -106% (inactive) | 154% | -0.12 | 2.47 | -1.69 | 14% (inactive) | -0.524 (inactive) | -2.3e-05 (inactive) | 0.00424 (inactive) | inactive | -3.66% (inactive)
2 | CCOC(=O)c1c(N)sc2c1CCC1C(=O)N(C3CCCCC3)C(=O)C21 (stereo not drawn) | 593 | -15.5% (inactive) | -59.6% (inactive) | 170% | -0.619 | -0.159 | 0.799 | -11% (inactive) | -0.362 (inactive) | -3.1e-06 (inactive) | 0.0048 (inactive) | inactive | -3.12% (inactive)
3 | CCCOc1ccc(-c2nnc(N)s2)cc1 | 608 | -13.2% (inactive) | -31.6% (inactive) | 164% | 0.463 | 0.84 | -0.902 | -4.27% (inactive) | -0.403 (inactive) | -6.2e-05 (inactive) | 0.00732 (inactive) | inactive | -0.862% (inactive)
4 | CCOc1ccc(-n2c(SCc3ccc(C#N)cc3)nnc2-c2cccnc2)cc1 | 343 | -6% (inactive) | 6.3% (inactive) | 157% | 0.958 | -0.128 | 0.447 | 13.4% (inactive) | -0.421 (inactive) | -0.00013 (inactive) | 0.00481 (inactive) | inactive | -11.3% (inactive)
5 | CCCOC(=O)CSC1=C(C#N)C(c2ccccc2OC)C(C#N)C(=O)N1 (stereo not drawn) | 496 | -3.9% (inactive) | -60% (inactive) | 136% | -0.969 | 0.676 | 0.273 | -2.07% (inactive) | -0.5 (inactive) | -7.4e-05 (inactive) | 0.00543 (inactive) | inactive | -12.6% (inactive)
6 | Cc1ccc(C2CC(C(F)(F)F)n3ncc(C(N)=O)c3N2)cc1 (stereo not drawn) | 506 | -1.3% (inactive) | 4.8% (inactive) | 124% | -0.204 | -0.144 | 1.07 | -7.79% (inactive) | -0.5 (inactive) | -8.2e-05 (inactive) | 0.00506 (inactive) | inactive | 16.3% (inactive)
7 | Cc1cc(C)c(C#N)c(SCC(=O)N2CCN(Cc3ccccc3)CC2)n1 | 660 | -29% (inactive) | -68.1% (inactive) | 173% | -1.99 | 0.41 | 1.64 | -7.28% (inactive) | -0.419 (inactive) | -3.2e-05 (inactive) | 0.00644 (inactive) | inactive | 8.58% (inactive)
8 | COC(=O)c1ccc(Nc2cc(C)nc(-c3ccccc3O)n2)cc1 | 598 | -2.7% (inactive) | -66.3% (inactive) | 140% | 0.899 | 0.0889 | -0.242 | 1.9e-07% (inactive) | -0.106 (inactive) | 2.6e-07 (inactive) | 0.00449 (inactive) | inactive | 17.7% (inactive)
9 | Cc1ccc(C2/C(=C(\O)c3cnn(-c4ccccc4)c3C)C(=O)C(=O)N2CCN(C)C)o1 (stereo not drawn) | 488 | 4.7% (inactive) | -57.2% (inactive) | 108% | -0.998 | 2.35 | 1.95 | 5.26% (inactive) | -0.583 (inactive) | -3.5e-05 (inactive) | 0.00573 (inactive) | inactive | -22.8% (inactive)
10 | COc1cc(C2C(C(=O)c3ccc(C)o3)=C(O)C(=O)N2c2cc(C)on2)cc(OC)c1OC (stereo not drawn) | 531 | -0.1% (inactive) | -101% (inactive) | 125% | 1.95 | 0.514 | -0.298 | 19.3% (inactive) | -0.507 (inactive) | -9.6e-06 (inactive) | 0.00526 (inactive) | inactive | -18.1% (inactive)
11 | COc1cccc(N2CCN(C3CC(=O)N(c4cccc(Cl)c4)C3=O)CC2)c1 (stereo not drawn) | 325 | -2.2% (inactive) | -62.9% (inactive) | 80.7% | -0.898 | 1.47 | -0.427 | 3.42% (inactive) | -0.43 (inactive) | -0.00011 (inactive) | 0.00471 (inactive) | inactive | -11.3% (inactive)
12 | CCOC(=O)C1Cc2c([nH]c3ccccc23)C(C)N1 (stereo not drawn) | 640 | -12.2% (inactive) | -61.9% (inactive) | 176% | -0.293 | -0.384 | -0.135 | -18.6% (inactive) | -0.422 (inactive) | -5.9e-05 (inactive) | 0.00514 (inactive) | inactive | -12.3% (inactive)
13 | CCC1(C)Cc2ccccc2-c2nc(NCCO)n(-c3ccccc3)c(=O)c21 (stereo not drawn) | 467 | 0.9% (inactive) | -104% (inactive) | 137% | -0.977 | 0.92 | 0.687 | -14% (inactive) | -0.0137 (active) | 6.5e-06 (inactive) | 0.00569 (inactive) | inactive | -9.34% (inactive)
14 | N#CC1=C2SCC(O)(c3ccccc3)N2C(=O)CC1c1ccccc1 (stereo not drawn) | 487 | 0.4% (inactive) | -39.3% (inactive) | 98.1% | -0.384 | -0.62 | 2.84 | -3.98% (inactive) | -0.459 (inactive) | -0.00022 (inactive) | 0.00444 (inactive) | inactive | 13.3% (inactive)
15 | CC(=O)C1=C(O)C(=O)N(c2cccc(C(=O)O)c2)C1c1ccccc1F (stereo not drawn) | 545 | -2.4% (inactive) | -73.9% (inactive) | 156% | -0.336 | 0.7 | 0.539 | -9.66% (inactive) | -0.505 (inactive) | -4.6e-05 (inactive) | 0.00649 (inactive) | inactive | 3.92% (inactive)
16 | CN1CCc2nc(SCC(=O)Nc3ccc(Cl)cc3)c(C#N)cc2C1 | 378 | -14.3% (inactive) | -155% (inactive) | 162% | 1.95 | -0.641 | -1.16 | 12.3% (inactive) | -0.422 (inactive) | -0.000135 (inactive) | 0.0059 (inactive) | inactive | 0.323% (inactive)
17 | COc1ccc(C(CC(=O)O)NC(=O)OC(C)(C)C)cc1 (stereo not drawn) | 352 | -12.3% (inactive) | -60.6% (inactive) | 167% | 0.0535 | 0.856 | 1.62 | -7.01% (inactive) | -0.414 (inactive) | -0.000134 (inactive) | 0.00454 (inactive) | inactive | -3.6% (inactive)
18 | O=C(O)C1CSCN1S(=O)(=O)c1cccc2nsnc12 (stereo not drawn) | 539 | -8.4% (inactive) | -34% (inactive) | 120% | -0.369 | 1.2 | -0.893 | -11.5% (inactive) | -0.496 (inactive) | -5.5e-05 (inactive) | 0.00516 (inactive) | inactive | -1.08% (inactive)
19 | COc1ccccc1C(=O)NC(=Nc1nc2ccccc2o1)NC(=O)c1ccccc1OC | 511 | -2.8% (inactive) | 0.2% (inactive) | 100% | -1.24 | -0.586 | 0.38 | -2.91% (inactive) | -0.572 (inactive) | -9.6e-05 (inactive) | 0.0126 (inactive) | inactive | -7.36% (inactive)
20 | COc1ccc(/C(O)=C2/C(=O)C(=O)N(CCCN(C)C)C2c2cccc(Cl)c2)cc1OC (stereo not drawn) | 382 | -1.1% (inactive) | -135% (inactive) | 155% | -1.5 | 0.328 | 0.495 | 3.66% (inactive) | -0.393 (inactive) | -5.4e-05 (inactive) | 0.00697 (inactive) | inactive | 0.268% (inactive)
21 | CCCOc1ccc(C(C)=O)cc1CSCCC#N | 298 | -26.4% (inactive) | -186% (inactive) | 136% | -0.222 | -1.52 | 0.779 | 7.01% (inactive) | -0.462 (inactive) | -0.000379 (inactive) | 0.00586 (inactive) | inactive | 17.2% (inactive)
22 | CCN(CC)c1ccc2cc(-c3nnc(-c4ccncc4)o3)c(=O)oc2c1 | 490 | -5.2% (inactive) | -87.1% (inactive) | 137% | -0.456 | 1.6 | 0.914 | 72.4% (inactive) | -0.436 (inactive) | -0.000104 (inactive) | 0.00165 (inactive) | inactive | 6.54% (inactive)
23 | O=C(O)CC(C(=O)N(c1ccccc1)c1ccccc1)N1CCOCC1 (stereo not drawn) | 498 | -4.7% (inactive) | -103% (inactive) | 118% | -1.14 | 0.849 | 1.75 | -7.01% (inactive) | -0.576 (inactive) | -4e-05 (inactive) | 0.00573 (inactive) | inactive | -20.4% (inactive)
24 | Cc1[nH]c2ccc3c(ncn3CCC#N)c2c1C | 616 | -7.5% (inactive) | -48.6% (inactive) | 166% | -0.136 | 0.347 | 0.974 | 18.2% (inactive) | -0.5 (inactive) | -3.5e-05 (inactive) | 0.00512 (inactive) | inactive | 11.7% (inactive)
25 | Cc1nn(C)cc1CNC(=O)c1ccc(Br)o1 | 507 | -14.6% (inactive) | -66.6% (inactive) | 111% | 0.29 | 0.777 | -0.409 | 10.1% (inactive) | -0.444 (inactive) | -3.5e-08 (inactive) | 0.00689 (inactive) | inactive | 0.36% (inactive)
26 | CN(C)c1oc(-c2cccs2)nc1C#N | 443 | -7.1% (inactive) | -173% (inactive) | 157% | 1.44 | 1.03 | -0.732 | 6.04% (inactive) | -0.052 (inactive) | -1.6e-06 (inactive) | 0.00583 (inactive) | inactive | 4.07% (inactive)
